Columns and labels:
Staphylococcus aureus [1] = assay: Antibacterial activity against methicillin-resistant Staphylococcus aureus NRS123-USA400 clinical isolates assessed as ratio of MIC after and before 13 serial passages by broth microdilution assay; format: functional
Outline: (§1)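 MRSA USA400 was serially passaged over a 14-day period in the presence of each compound or control antibiotic. MIC was determined by broth microdilution after each passage. A four-fold rise in MIC was taken as a sign of resistance.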

Staphylococcus aureus [2] = assay: Antibacterial activity against methicillin-resistant Staphylococcus aureus NRS123-USA400 clinical isolates assessed as ratio of MIC after and before 1 serial passages by broth microdilution assay; format: functional; outline: as §1

Question: `CO[C@H]1/C=C/O[C@@]2(C)Oc3c(C)c(O)c4c(O)c(c(/C=N/N5CCN(C)CC5)c(O)c4c3C2=O)NC(=O)/C(C)=C\C=C\[C@H](C)[C@H](O)[C@@H](C)[C@@H](O)[C@@H](C)[C@H](OC(C)=O)[C@@H]1C` [RIFAMPIN] was tested. Which Ratio (Staphylococcus aureus [1]) did it give?
Answer: Its Ratio is over 500000.

Question: And the Ratio (Staphylococcus aureus [2])?
Answer: The Ratio was 7.
